The target in assay [1] is T1, Alpha-1B adrenergic receptor (Homo sapiens, UniProt P35368).
T1 sequence (P35368 whole entry): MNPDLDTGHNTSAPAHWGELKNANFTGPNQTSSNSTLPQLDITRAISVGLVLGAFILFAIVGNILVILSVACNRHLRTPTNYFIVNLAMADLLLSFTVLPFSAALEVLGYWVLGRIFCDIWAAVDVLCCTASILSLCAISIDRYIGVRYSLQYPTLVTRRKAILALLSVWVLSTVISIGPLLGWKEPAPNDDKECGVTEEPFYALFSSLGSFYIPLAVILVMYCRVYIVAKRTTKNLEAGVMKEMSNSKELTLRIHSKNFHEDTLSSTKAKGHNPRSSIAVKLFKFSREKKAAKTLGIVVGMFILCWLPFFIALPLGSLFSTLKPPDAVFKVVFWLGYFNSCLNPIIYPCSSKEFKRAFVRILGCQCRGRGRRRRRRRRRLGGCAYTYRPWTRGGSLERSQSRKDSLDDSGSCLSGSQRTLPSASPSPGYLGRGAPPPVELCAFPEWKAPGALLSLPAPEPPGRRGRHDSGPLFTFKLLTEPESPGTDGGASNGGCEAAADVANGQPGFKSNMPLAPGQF
Briefly: Binding affinity was determined on human cloned alpha-1B adrenergic receptor. The essentials:
(§1)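 Membranes from CHO cells stably expressing each human α1-adrenoceptor subtype, incubated in 50 mM Tris pH 7.4 with 0.2 nM [3H]prazosin and competing drugs (1 pM–10 µM), 30 min at 25 °C. Nonspecific binding with 10 µM phentolamine. Stopped with ice-cold Tris and filtration through 0.2% PEI-pretreated filters.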

The target in assay [2] is T2, 5-hydroxytryptamine receptor 1A (Homo sapiens) (UniProt P08908).
T2 sequence (whole entry): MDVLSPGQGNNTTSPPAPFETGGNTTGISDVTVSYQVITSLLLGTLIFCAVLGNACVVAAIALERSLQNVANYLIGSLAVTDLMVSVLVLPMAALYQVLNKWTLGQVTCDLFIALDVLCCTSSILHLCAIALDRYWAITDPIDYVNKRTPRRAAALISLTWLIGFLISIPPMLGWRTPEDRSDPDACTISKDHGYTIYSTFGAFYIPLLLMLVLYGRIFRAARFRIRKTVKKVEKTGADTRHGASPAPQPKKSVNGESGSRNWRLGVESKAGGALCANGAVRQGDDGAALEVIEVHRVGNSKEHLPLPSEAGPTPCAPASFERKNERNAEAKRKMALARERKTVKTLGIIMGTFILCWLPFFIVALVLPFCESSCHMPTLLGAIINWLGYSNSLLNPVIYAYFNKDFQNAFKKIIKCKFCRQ
Put plainly: Maximal stimulation was expressed as percentage of the maximal 5-HT response in the [35S]GTP-gamma-S, binding assay on 5-hydroxytryptamine 1A receptor. The assay is classed as functional. The essentials: (§2)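 Membranes of HeLa cells expressing human 5-HT1A, in 20 mM HEPES, 3 mM MgCl2, 120 mM NaCl pH 7.4. Preincubated 20 min at 30 °C with 30 µM GDP and drug (0.1 nM–100 µM) or 5-HT as reference curve. [35S]GTPγS (200–250 pM) then added for 30 min at 30 °C. Nonspecific binding with 10 µM GTPγS. Curves fitted by ALLFIT to give Emax and pD2 (−log EC50).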
(In general: Binding of GTPγS marks nucleotide exchange on a G protein.)

The target of assay [3] is T3, Alpha-1A adrenergic receptor (Homo sapiens, UniProt P35348).
T3 sequence (P35348 whole entry): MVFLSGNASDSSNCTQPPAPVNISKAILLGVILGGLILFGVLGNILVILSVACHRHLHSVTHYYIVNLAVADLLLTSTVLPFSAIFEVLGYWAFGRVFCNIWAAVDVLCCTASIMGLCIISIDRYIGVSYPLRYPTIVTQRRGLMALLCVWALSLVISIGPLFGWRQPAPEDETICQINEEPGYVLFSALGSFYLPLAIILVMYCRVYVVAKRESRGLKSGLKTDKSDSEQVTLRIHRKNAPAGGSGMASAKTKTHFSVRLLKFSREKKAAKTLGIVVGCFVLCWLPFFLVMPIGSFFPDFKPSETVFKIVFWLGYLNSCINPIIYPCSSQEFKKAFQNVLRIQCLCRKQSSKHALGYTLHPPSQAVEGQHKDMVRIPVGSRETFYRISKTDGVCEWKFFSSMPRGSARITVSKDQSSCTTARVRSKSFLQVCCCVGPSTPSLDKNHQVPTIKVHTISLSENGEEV
Put plainly: Binding affinity was determined on human cloned Alpha-1A adrenoceptor. The essentials:
as §1

A short description of assay [4]: Selectivity expressed as a ratio of affinity against Alpha 1A-Adrenoceptor to that of 5-HT1A receptor.
Assay [5] is described as follows: Selectivity expressed as a ratio of affinity against Alpha 1d-Adrenoceptor to that of 5-HT1A receptor.
Assay [6] deals with T4, 5-hydroxytryptamine receptor 1A (Homo sapiens, UniProt P08908).
T4 sequence (P08908 whole entry): T2 sequence (whole entry)
Briefly: Binding affinity on human cloned 5-hydroxytryptamine 1A receptor transfected in human cell lines (He La). Format: cell-based, Cell line. Summed up: (§3)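 HeLa cells stably expressing human 5-HT1A (genomic clone G-21), grown in DMEM with 10% FCS. […] Nonspecific binding with 10 µM 5-HT. Filtration through PEI-pretreated filters.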

Assay [7] can be described thus: Selectivity expressed as a ratio of affinity against Alpha 1b-Adrenoceptor to that of 5-HT1A receptor.
Assay [8] concerns the target T2, 5-hydroxytryptamine receptor 1A (Homo sapiens). Briefly: Potency (pD2) for the stimulation of [35S]GTP-gamma-S, binding on 5-hydroxytryptamine 1A receptor. The assay is classed as functional. Summed up: as §2
The target of assay [9] is T4, 5-hydroxytryptamine receptor 1A. Briefly: Binding affinity on human cloned 5-hydroxytryptamine 1A receptor transfected in human cell lines(He La). The essentials:
as §3

One may read the Ki as a dissociation constant, usually derived from enzyme kinetics or from competition with a known ligand. Higher therefore signals lower affinity. A word on the Emax: it is the size of the effect at its maximum, as opposed to the concentration needed. In the case of `COc1cccc2c1CCCC2CCCN1CCN(c2ccccn2)CC1` (stereo unspecified), the Ki stood at 7.88 nM in assay [1], 0.33 nM in [3] and 0.08 nM in assay [6]. Besides, the Emax in [2] is 98.2%. Further, the values for the Selectivity in [4], in [5] and in assay [7] were 4, 74 and 98, respectively. The compound also displayed a pD2 in assay [8] of 10.2.
Consider `COc1cccc(C2CCC(N3CCN(c4ccccc4OC)CC3)CC2)c1` (stereo in doubt; trans), for which the values for the inhibition constant Ki in assay [9], in assay [1] and in [3] were 0.21 nM, 43.3 nM and 4.98 nM, respectively.
Turning to `COc1cccc(C2CCC(N3CCN(c4ccccn4)CC3)CC2)c1` (trans isomer), the Ki in assay [9] is 0.2 nM; in assay [1], 53.1 nM; in [3], 33 nM.
For the compound `COc1cccc2c(CCCN3CCN(c4ccccn4)CC3)cccc12`, the inhibitory constant (Ki) came out at 3 nM in [9], 4.21 nM in assay [1] and 1.62 nM in assay [3]. In assay [2], this compound gave an Emax of 86.3%. For the same compound, the figures for the Selectivity in assay [4], in assay [5] and in assay [7] were 0.5, 4 and 1, respectively. In assay [8], this compound registered a pD2 of 7.87.
For `COc1cccc2c1CCCC2CCCNCCOc1ccccn1` (stereo unspecified), the Ki was 0.23 nM in [9], 26.4 nM in assay [1] and 0.55 nM in assay [3]. This compound also gave a maximal response (Emax) in assay [2] of 86.8%. The Selectivity came out at 2 in assay [4], 55 in assay [5] and 115 in assay [7]. The same compound showed a pD2 in assay [8] of 10.2.
As to `COc1cccc2c(CCCNCCOc3ccccn3)cccc12`, the inhibition constant (Ki) amounted to 0.86 nM in [9], 270 nM in assay [1] and 14.6 nM in assay [3]. The compound also registered an Emax in assay [2] of 48%. Moreover, the Selectivity in assay [4] turned out to be 17; in [5], 97; in [7], 314. This compound showed a pD2 in [8] of 8.2.
As to `COc1cccc(C2CCC(NCCOc3ccccn3)CC2)c1` (stereo in doubt), the values for the Ki in [9], in assay [1] and in [3] were 3.77 nM, 332 nM and 201 nM, respectively.

The values above are taken from ChEMBL document CHEMBL1134307, “trans-4-[4-(Methoxyphenyl)cyclohexyl]-1-arylpiperazines: a new class of potent and selective 5-HT(1A) receptor ligands as conformationally constrained analogues of 4-[3-(5-methoxy-1,2,3,4-tetrahydronaphthalen-1-yl)propyl]-1-arylpiperazines” (J Med Chem, 2001).
